# Experimental data published in ChEMBL document CHEMBL1148987, “Antimycobacterial coumarins from the sardinian giant fennel (Ferula communis)” (2004).
# Columns and labels:
# Type in all cases: functional
# [1] = test system: Mycolicibacterium fortuitum; test: Antimycobacterial activity against Mycobacterium fortuitum ATCC 6841 after 72 hrs by MTT assay; conditions: ATCC 6841, 72 h
# Summary of the method: (§1)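 Standard broth microdilution MIC in Ca2+/Mg2+-adjusted Mueller-Hinton broth; strains kept on Columbia blood agar with 5% defibrinated horse blood. DMSO stocks diluted into MHB, 2-fold series with final range […]. Inoculum from 0.5 McFarland standard in saline, final 5 × 10^5 cfu/mL; 37 °C for 72 h. Growth read by MTT (20 min, 37 °C, blue = growth); MIC = lowest concentration with no growth.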
# Mycolicibacterium phlei = test: Antimycobacterial activity against Mycobacterium phlei ATCC 11758 after 72 hrs by MTT assay; conditions: ATCC 11758, 72 h; summary of the method: as §1
# Mycolicibacterium aurum = test: Antimycobacterial activity against Mycobacterium aurum after 120 hrs by MTT assay
# Summary of the method: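 Broth microdilution MIC in Ca2+/Mg2+-adjusted Mueller-Hinton broth; strain maintained on Columbia blood agar with 5% defibrinated horse blood. Compounds dissolved in DMSO, diluted into MHB, 2-fold serial dilutions giving final 512 to 1 μg/mL. Inoculum from 0.5 McFarland in saline, final 5 × 10^5 cfu/mL. Incubated 37 °C, 120 h. MTT added, 20 min at 37 °C; blue indicates growth; MIC = lowest concentration without growth.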
# [2] = test system: Mycolicibacterium smegmatis; test: Antimycobacterial activity against Mycobacterium smegmatis ATCC 14468 after 72 hrs by MTT assay; conditions: ATCC 14468, 72 h; summary of the method: as §1
structure (smiles),measurement,setting,value
CC(C)=CCC/C(C)=C/CC/C(C)=C/Cc1c(O)c2ccccc2oc1=O,MIC,[1],2 µg/mL
same,MIC,Mycolicibacterium phlei,2 µg/mL
same,MIC,Mycolicibacterium aurum,2 µg/mL
same,MIC,[2],0.5 µg/mL
CCCCCCCCCc1c(O)c2ccccc2oc1=O,MIC,[1],3.5 µg/mL
C/C(=C\CC/C(C)=C/Cc1c(O)c2ccccc2oc1=O)CC/C=C(\C)COC(=O)c1ccccc1,MIC,[1],16 µg/mL
same,MIC,Mycolicibacterium phlei,2 µg/mL
same,MIC,Mycolicibacterium aurum,8 µg/mL
same,MIC,[2],2 µg/mL
C/C(=C\CC/C(C)=C/CC/C(C)=C/Cc1c(O)c2ccccc2oc1=O)CO,MIC,[1],64 µg/mL
same,MIC,Mycolicibacterium phlei,16 µg/mL
same,MIC,Mycolicibacterium aurum,32 µg/mL
same,MIC,[2],16 µg/mL
CC(=O)OC/C(C)=C/CC/C(C)=C/CC/C(C)=C/Cc1c(O)c2ccccc2oc1=O,MIC,[1],32 µg/mL
same,MIC,Mycolicibacterium phlei,8 µg/mL
same,MIC,Mycolicibacterium aurum,16 µg/mL
same,MIC,[2],8 µg/mL
CC[C@@H](CO)NCCN[C@@H](CC)CO [ETHAMBUTOL],MIC,[1],8 µg/mL
same,MIC,Mycolicibacterium phlei,2 µg/mL
same,MIC,Mycolicibacterium aurum,0.5 µg/mL
same,MIC,[2],0.5 µg/mL
NNC(=O)c1ccncc1 [ISONIAZID],MIC,[1],0.5 µg/mL
same,MIC,Mycolicibacterium phlei,4 µg/mL
same,MIC,Mycolicibacterium aurum,2 µg/mL
same,MIC,[2],1 µg/mL
